Published values gathered from unrelated publications.
Lines come from different studies, so protocols differ.
Observed: metabolic stability
Host: human
Sample: liver microsomes

| SMILES | setting | microsomal CLint [µL/min/mg] |
| --- | --- | --- |
| CCC(F)(F)c1nc2nc(C)cc(Nc3ccc(C(F)(F)F)cc3)n2n1 | 1 µM, pH 7.4 | < 6 |
| C[C@H](C(=O)NC1Cc2ccccc2C1)c1ccc(F)cc1 | 1 µM, 1 h | 120 |
| CC(C)(C)[Si](C)(C)OCCCN(c1ccc(F)cc1)c1c(-c2ccccn2)nc2ccccn12 | 3 µM, pH 7.4 | > 300 |
| FC(F)(F)c1ccccc1-c1nc(N2CCC(c3ccccn3)C2)c2ccccc2n1 (centres unmarked) |  | 199 |
| COc1cc(OC)cc(-c2c(-c3ccccn3)nc3n2CCC3)c1 | 3 µM, pH 7.4 | 53 |
| Cc1cc(Nc2ccc(C(F)(F)F)cc2)n2nc(C(C)(F)F)nc2n1 | 1 µM, pH 7.4 | < 6 |
| COc1cc2[nH]c(C)c(-c3ccc(COc4ccccc4)cc3)c(=O)c2cc1Cl | 1 µM | 22 |
| CCOc1ccc2ccc(=O)oc2c1 | 1 µM, pH 7.4 | 146 |
| COc1cc2[nH]c(C)c(-c3cc4ccccc4o3)c(=O)c2cc1Cl | 1 µM | 29 |
| C[C@H](C(=O)NC1Cc2ccccc2C1)c1ccccc1 | 1 µM, 1 h | 15 |
| c1ccc(-c2nc3n(c2-c2cccnc2)CCC3)nc1 | 3 µM, pH 7.4 | 24 |
| CCN(CC)CCNC(=O)c1c(C)[nH]c(/C=C2\C(=O)Nc3ccc(F)cc32)c1C | 1 µM, pH 7.4 | 19 |
| COc1cc2[nH]c(C)c(-c3ccc(O)cc3)c(=O)c2cc1Cl | 1 µM | < 7 |
| Fc1ccc(Nc2c(-c3ncccc3F)nc3ccccn23)cc1 | 3 µM, pH 7.4 | 86 |
| O=c1[nH]c(=S)n(Cc2ccc(Cl)cc2CNCC(F)(F)F)c2cc[nH]c12 |  | 8.2 |
| O=S(=O)(c1ccc(-c2ccc3nccc(Nc4cnccn4)c3c2)cc1)N1CCOCC1 |  | 115 |
| c1ccc(CN2CCN(c3nc(-c4ccccn4)nc4ccccc34)CC2)cc1 |  | 136 |
| Fc1ccc(N(CC2CC2)c2c(-c3ccccn3)nc3ccccn23)cc1 | 3 µM, pH 7.4 | 110 |
| COc1cc2[nH]c(C)c(-c3ccc(C(F)(F)F)cc3)c(=O)c2cc1Cl | 1 µM | < 7 |
| CCn1cnc2c(N3CCC(c4ccccn4)C3)nc(-c3ccccn3)nc21 (centres unmarked) |  | 42 |
| Cc1cc(Nc2ccnc3ccc(-c4ccc(S(=O)(=O)N5CCOCC5)cc4)cc23)on1 |  | 69.8 |
| COc1cc2[nH]c(C)c(-c3ccc(C(C)C)cc3)c(=O)c2cc1Cl | 1 µM | 34 |
| CCc1nnc(Nc2ccnc3ccc(-c4ccc(S(=O)(=O)N5CCOCC5)cc4)cc23)s1 |  | 59.3 |
| O=C(N[C@H](Cc1ccccc1)C(=O)Nc1ccccc1N1CCS(=O)(=O)CC1)c1ccccc1F | 2 µM, 40 min, pH 7.4 | 1110 |

| SMILES | setting | microsomal CLint [µL/min/mg] |
| --- | --- | --- |
| COc1cc2[nH]c(C)c(-c3ccc(CO)cc3)c(=O)c2cc1Cl | 1 µM | < 7 |
| CN(c1ccc(F)cc1)c1c(-c2ccc(F)cn2)nc2ccccn12 | 3 µM, pH 7.4 | 220 |
| Cc1cc(Nc2ccc(S(F)(F)(F)(F)F)cc2)n2ccnc2n1 |  | 7.1 |
| COc1cc2[nH]c(C)c(-c3cccc(CO)c3)c(=O)c2cc1Cl | 1 µM | < 7 |
| CCOCCOc1ccnc2ccc(-c3ccc(S(=O)(=O)N4CCOCC4)cc3)cc12 |  | > 300 |
| Fc1ccc(Nc2c(Cn3cccn3)nc3ccccn23)cc1 | 3 µM, pH 7.4 | 45 |
| CS(=O)(=O)c1ccc(-c2cnc(N)c(-c3ccc(C(F)(F)F)nc3)c2)cc1 | 1 µM | < 11.6 |
| N#CC1CCN(c2nc(-c3ccccn3)nc3ccccc23)C1 (centres unmarked) |  | 45 |
| CCn1nccc1Nc1ccnc2ccc(-c3ccc(S(=O)(=O)N4CCOCC4)cc3)cc12 |  | 134 |
| COc1ccc(CNc2c(CO)cnc3c(C4CC4)cc(C#N)cc23)cc1Cl |  | 80 |
| Cc1cc(Nc2ccc(S(F)(F)(F)(F)F)cc2)n2nc(C(C)(F)F)nc2n1 | 1 µM, pH 7.4 | < 6 |
| CCOC(=O)c1c(-c2cccc(Br)c2)[nH]c2cc(OC)c(F)cc2c1=O | 19.8 µM, pH 7.4 | < 4 |
| O=S(=O)(c1ccc(-c2ccc3nccc(Nc4ncc(Cl)cn4)c3c2)cc1)N1CCOCC1 |  | 113 |
| Cn1ccnc1CNc1nc(-c2ccccn2)nc2ccccc12 |  | 24 |
| COc1ccc(-c2c(C)[nH]c3cc(OC)c(Cl)cc3c2=O)cc1 | 1 µM | < 7 |
| Cc1cccc(CNc2nc(-c3ccccn3)nc3ccccc23)n1 |  | 63 |
| Clc1cccc(-c2c(-c3ccccn3)nc3n2CCC3)c1 | 3 µM, pH 7.4 | 140 |
| Cc1cc(Nc2ccnc3ccc(-c4ccc(S(=O)(=O)N5CCOCC5)cc4)cc23)sn1 |  | 115 |
| Fc1ccccc1-c1nc(N2CCC(c3ccccn3)C2)c2ccccc2n1 (centres unmarked) |  | 186 |
| O=S(=O)(c1ccc(-c2ccc3nccc(Nc4cncs4)c3c2)cc1)N1CCOCC1 |  | 29.5 |
| O=C(Nc1ccc2c(c1)B(O)OC2)Nc1ccc(F)c(C(F)(F)F)c1 |  | 13 |
| c1ccc(-c2nc(N3CCOCC3)c3ccccc3n2)nc1 |  | 58 |
| O=C(C1CCSCC1)N1CC(=O)N2CCc3ccccc3[C@@H]2C1 | 0.1 µM, pH 7.4 | 28 |
